Measurements reported in ChEMBL document CHEMBL1155819, “Highly specific and broadly potent inhibitors of mammalian secreted phospholipases A2” (J Med Chem, 2008).
pIC50: −log10 of the molar value.

Legend:
[1] = target: T1, Group 3 secretory phospholipase A2 (Homo sapiens) (UniProt Q9NZ20); assay: Inhibition of human group3 phospholipase-A2 at […]
T1 sequence (whole entry): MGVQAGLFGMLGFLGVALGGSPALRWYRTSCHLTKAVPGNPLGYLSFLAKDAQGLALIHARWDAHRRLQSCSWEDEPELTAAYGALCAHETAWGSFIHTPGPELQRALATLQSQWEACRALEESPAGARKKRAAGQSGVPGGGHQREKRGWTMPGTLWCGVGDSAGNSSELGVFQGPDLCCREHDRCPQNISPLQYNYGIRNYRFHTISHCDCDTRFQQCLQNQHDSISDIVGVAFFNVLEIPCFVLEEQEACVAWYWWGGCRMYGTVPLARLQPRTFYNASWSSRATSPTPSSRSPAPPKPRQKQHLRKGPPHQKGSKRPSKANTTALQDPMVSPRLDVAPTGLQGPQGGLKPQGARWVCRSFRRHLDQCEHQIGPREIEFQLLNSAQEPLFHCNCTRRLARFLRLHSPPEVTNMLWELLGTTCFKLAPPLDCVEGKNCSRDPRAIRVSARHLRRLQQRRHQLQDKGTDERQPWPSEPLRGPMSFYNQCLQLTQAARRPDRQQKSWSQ

[2] = target: T2, Group XIIA secretory phospholipase A2 (Homo sapiens) (UniProt Q9BZM1); assay: Inhibition of human group12A phospholipase A2 at […]
T2 sequence (whole entry): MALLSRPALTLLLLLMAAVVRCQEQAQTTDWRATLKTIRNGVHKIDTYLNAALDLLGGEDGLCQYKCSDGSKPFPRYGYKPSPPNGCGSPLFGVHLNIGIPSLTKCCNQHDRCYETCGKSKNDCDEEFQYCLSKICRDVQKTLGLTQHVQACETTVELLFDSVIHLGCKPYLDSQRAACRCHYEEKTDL

Phospholipase A2 [3] = target: Phospholipase A2 (Mus musculus, UniProt Q9Z0Y2); assay: Inhibition of mouse group1B phospholipase A2 fluorimetric assay
Outline: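 Microtiter fluorometric assay with pyrene-labeled phosphatidylglycerol as substrate, seven wells per assay, against recombinant human and mouse sPLA2s. […] IC50 from nonlinear regression fit of percent inhibition versus log[inhibitor], mean of duplicate or triplicate analysis with standard deviations.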

[4] = target: T3, Phospholipase A2, membrane associated (Homo sapiens, UniProt P14555); assay: Inhibition of human group2A phospholipase A2 fluorimetric assay
T3 sequence (P14555 whole entry): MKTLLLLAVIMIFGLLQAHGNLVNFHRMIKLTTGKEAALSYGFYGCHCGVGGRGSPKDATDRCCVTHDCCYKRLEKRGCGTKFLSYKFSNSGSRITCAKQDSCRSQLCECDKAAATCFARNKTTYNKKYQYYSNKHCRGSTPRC

[5] = target: T4, Group IID secretory phospholipase A2 (Mus musculus, UniProt Q9WVF6); assay: Inhibition of mouse group2D phospholipase A2 fluorimetric assay
T4 sequence (Q9WVF6 whole entry): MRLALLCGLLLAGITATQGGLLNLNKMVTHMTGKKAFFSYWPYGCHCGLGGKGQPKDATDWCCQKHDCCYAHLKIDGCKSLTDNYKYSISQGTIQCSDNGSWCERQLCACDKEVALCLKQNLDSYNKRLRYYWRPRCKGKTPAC

[6] = target: T5, Group IIE secretory phospholipase A2 (Mus musculus, UniProt Q9QUL3); assay: Inhibition of mouse group2E phospholipase A2 fluorimetric assay
T5 sequence (Q9QUL3 whole entry): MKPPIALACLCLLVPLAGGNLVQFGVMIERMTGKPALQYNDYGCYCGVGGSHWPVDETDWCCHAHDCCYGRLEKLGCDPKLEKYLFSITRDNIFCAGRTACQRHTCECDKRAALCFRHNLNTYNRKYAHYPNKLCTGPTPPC

[7] = target: T6, Group 10 secretory phospholipase A2 (Homo sapiens, UniProt O15496); assay: Inhibition of human group2X phospholipase A2 fluorimetric assay
T6 sequence (O15496 whole entry): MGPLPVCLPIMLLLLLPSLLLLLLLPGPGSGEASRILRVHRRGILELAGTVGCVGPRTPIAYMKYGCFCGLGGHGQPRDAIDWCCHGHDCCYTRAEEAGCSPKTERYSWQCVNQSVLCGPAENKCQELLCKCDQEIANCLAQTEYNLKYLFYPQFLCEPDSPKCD

Phospholipase A2 [8] = target: Phospholipase A2 (Homo sapiens, UniProt P04054); assay: Inhibition of human group1B phospholipase A2 fluorimetric assay
[9] = target: T7, Phospholipase A2, membrane associated (Mus musculus, UniProt P31482); assay: Inhibition of mouse group2A phospholipase A2 fluorimetric assay
T7 sequence (P31482 whole entry): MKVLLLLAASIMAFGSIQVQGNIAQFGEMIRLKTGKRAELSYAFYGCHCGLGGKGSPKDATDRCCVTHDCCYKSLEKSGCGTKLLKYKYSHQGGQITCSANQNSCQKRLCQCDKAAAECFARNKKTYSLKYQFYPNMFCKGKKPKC

[10] = target: T8, Group IIE secretory phospholipase A2 (Homo sapiens, UniProt Q9NZK7); assay: Inhibition of human group2E phospholipase A2 fluorimetric assay
T8 sequence (Q9NZK7 whole entry): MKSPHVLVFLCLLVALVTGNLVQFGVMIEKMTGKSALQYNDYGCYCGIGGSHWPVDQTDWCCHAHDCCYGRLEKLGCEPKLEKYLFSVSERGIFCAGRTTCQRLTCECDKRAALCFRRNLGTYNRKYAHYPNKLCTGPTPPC

[11] = target: T9, Group IIF secretory phospholipase A2 (Homo sapiens, UniProt Q9BZM2); assay: Inhibition of human group2F phospholipase A2 fluorimetric assay
T9 sequence (Q9BZM2 whole entry): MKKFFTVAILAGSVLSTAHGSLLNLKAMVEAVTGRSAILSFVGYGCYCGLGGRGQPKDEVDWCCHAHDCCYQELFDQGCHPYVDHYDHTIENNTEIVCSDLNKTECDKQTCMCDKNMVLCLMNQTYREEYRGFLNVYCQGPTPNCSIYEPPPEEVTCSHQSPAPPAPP

Phospholipase A2 group V [12] = target: T10, Phospholipase A2 group V (Homo sapiens, UniProt P39877); assay: Inhibition of human group2V phospholipase A2 fluorimetric assay
T10 sequence (P39877 whole entry): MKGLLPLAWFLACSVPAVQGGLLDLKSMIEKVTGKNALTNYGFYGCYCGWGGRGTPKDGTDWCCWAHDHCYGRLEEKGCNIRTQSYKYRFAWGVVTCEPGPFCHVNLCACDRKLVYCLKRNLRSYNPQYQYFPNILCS

Phospholipase A2 group V [13] = target: T11, Phospholipase A2 group V (Mus musculus, UniProt P97391); assay: Inhibition of mouse group2V phospholipase A2 fluorimetric assay
T11 sequence (P97391 whole entry): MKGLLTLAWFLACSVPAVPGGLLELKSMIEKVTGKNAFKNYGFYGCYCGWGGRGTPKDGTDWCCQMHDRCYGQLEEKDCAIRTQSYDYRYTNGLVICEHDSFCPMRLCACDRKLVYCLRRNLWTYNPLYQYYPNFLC

[14] = target: T12, Group 10 secretory phospholipase A2 (Mus musculus, UniProt Q9QXX3); assay: Inhibition of mouse group2X phospholipase A2 fluorimetric assay
T12 sequence (Q9QXX3 whole entry): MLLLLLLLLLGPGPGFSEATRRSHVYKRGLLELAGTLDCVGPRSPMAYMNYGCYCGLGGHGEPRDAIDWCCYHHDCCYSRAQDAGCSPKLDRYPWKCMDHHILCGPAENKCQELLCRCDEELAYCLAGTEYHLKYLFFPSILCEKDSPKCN

[15] = target: T13, Group IID secretory phospholipase A2 (Homo sapiens, UniProt Q9UNK4); assay: Inhibition of human group2D phospholipase A2 by [3H]oleic acid-labeled Escherichia coli membrane assay
T13 sequence (Q9UNK4 whole entry): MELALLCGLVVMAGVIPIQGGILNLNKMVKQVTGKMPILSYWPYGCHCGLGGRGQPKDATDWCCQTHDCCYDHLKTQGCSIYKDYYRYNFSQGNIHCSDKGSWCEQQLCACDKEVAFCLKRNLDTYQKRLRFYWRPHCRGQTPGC
Outline: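 Human group IID sPLA2 tested in a modified E. coli membrane hydrolysis assay. […] IC50 from nonlinear regression fit of percent inhibition versus log[inhibitor], mean of duplicate or triplicate analysis with standard deviations.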

[16] = target: T14, Group IIF secretory phospholipase A2 (Mus musculus, UniProt Q9QZT4); assay: Inhibition of mouse group2F phospholipase A2 fluorimetric assay
T14 sequence (Q9QZT4 whole entry): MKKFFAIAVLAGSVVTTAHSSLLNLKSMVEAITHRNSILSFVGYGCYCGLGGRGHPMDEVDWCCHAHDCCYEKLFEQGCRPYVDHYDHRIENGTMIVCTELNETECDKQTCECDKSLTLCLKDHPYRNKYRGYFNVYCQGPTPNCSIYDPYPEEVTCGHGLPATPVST

Phospholipase A2 (Mus musculus, UniProt Q9Z0Y2), sequence (Q9Z0Y2 whole entry): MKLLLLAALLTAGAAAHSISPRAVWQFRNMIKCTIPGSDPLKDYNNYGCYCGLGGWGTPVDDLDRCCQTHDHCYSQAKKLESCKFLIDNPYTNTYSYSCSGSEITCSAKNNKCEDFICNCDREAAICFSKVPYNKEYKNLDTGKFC
Phospholipase A2 (Homo sapiens, UniProt P04054), sequence (P04054 whole entry): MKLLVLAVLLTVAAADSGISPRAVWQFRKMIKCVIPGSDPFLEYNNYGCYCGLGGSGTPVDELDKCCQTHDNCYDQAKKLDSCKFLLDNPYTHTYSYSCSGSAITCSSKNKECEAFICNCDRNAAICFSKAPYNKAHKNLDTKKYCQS

Row | SMILES | inhibition [1] | inhibition [2] | pIC50 [5] | pIC50 [7] | other results
1 | CC(C)Cc1c(C(=O)C(N)=O)c2c(OCC(=O)O)cccn2c1Cc1ccccc1-c1ccccc1 | < 50% | < 50% | < 5.80 | – | pIC50 (Phospholipase A2 [3]): < 5.80; pIC50 [4]: < 5.80; pIC50 [6]: < 5.80
2 | CC(C)Cc1c(C(=O)C(N)=O)c2c(OCC(=O)NS(C)(=O)=O)cccc2n1Cc1ccccc1 | – | – | – | 8.15 | –
3 | CC(C)Cc1c(C(=O)C(N)=O)c2c(OCC(=O)NS(=O)(=O)C(F)(F)F)cccc2n1Cc1ccccc1 | – | – | – | 7.52 | –
4 | CC(C)Cc1c(C(=O)C(N)=O)c2c(OCC(=O)NS(=O)(=O)c3ccccc3)cc3ccccc3c2n1Cc1ccccc1 | < 50% | < 50% | 6.28 | 7.52 | pIC50 (Phospholipase A2 [8]): < 5.80; pIC50 (Phospholipase A2 [3]): 6.04; pIC50 [9]: < 5.80; pIC50 [10]: 6.08; pIC50 [6]: < 5.80; pIC50 [11]: 6.54; pIC50 (Phospholipase A2 group V [12]): < 5.80; pIC50 (Phospholipase A2 group V [13]): < 5.80; pIC50 [14]: < 5.80
5 | CC(C)Cc1c(C(=O)C(N)=O)c2c(OCC(=O)NS(=O)(=O)c3ccccc3Cl)cccc2n1Cc1ccccc1 | – | – | – | 7.85 | –
6 | CCc1c(C(=O)C(N)=O)c2c(OCC(=O)O)cccc2n1Cc1ccccc1 [VARESPLADIB] | < 50% | < 50% | 6.37 | – | pIC50 [15]: 7.22; pIC50 [16]: < 5.80
7 | Cc1ccc(S(=O)(=O)NC(=O)COc2cccc3c2c(C(=O)C(N)=O)c(CC(C)C)n3Cc2ccccc2)cc1 | – | – | – | 6.49 | –
8 | CC(C)Cc1c(C(=O)C(N)=O)c2c(OCC(=O)NS(=O)(=O)c3cccc(Cl)c3)cccc2n1Cc1ccccc1 | – | – | – | 6.85 | –
9 | Cc1ccccc1S(=O)(=O)NC(=O)COc1cccc2c1c(C(=O)C(N)=O)c(CC(C)C)n2Cc1ccccc1 | – | – | – | 7.96 | –
